Assays:
[1] = target: T1, Muscarinic acetylcholine receptor M1 (Homo sapiens, UniProt P11229); experiment: Positive allosteric modulation of human muscarinic acetylcholine receptor M1 expressed in CHO cells assessed as increase in acetylcholine-induced calcium mobilization preincubated for 10 mins followed by acetylcholine addition by Fluo-8-AM dye based FLIPR assay; assay type: ADME, cell-based
T1 sequence (P11229 whole entry): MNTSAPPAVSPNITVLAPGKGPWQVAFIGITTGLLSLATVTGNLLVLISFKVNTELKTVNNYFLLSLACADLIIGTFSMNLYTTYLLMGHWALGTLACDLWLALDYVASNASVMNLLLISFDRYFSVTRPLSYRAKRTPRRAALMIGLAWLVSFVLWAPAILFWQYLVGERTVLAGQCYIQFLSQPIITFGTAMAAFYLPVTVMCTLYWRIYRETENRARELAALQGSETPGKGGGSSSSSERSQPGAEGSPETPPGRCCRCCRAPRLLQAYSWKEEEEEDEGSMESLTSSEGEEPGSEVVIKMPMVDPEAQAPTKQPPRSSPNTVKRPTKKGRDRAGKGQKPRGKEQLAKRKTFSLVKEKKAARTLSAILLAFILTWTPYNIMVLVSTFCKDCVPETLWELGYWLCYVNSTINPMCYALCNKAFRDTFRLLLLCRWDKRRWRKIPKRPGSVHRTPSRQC
How it was run: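 M1 potentiation (PAM) format: calcium mobilization read on a FLIPR plate reader with an EC20 concentration of ACh present. EC50 is the geometric mean of at least three experiments.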

[2] = Intrinsic clearance in human liver microsomes; assay type: ADME, microsome; conditions: read-out: CLH
MDR1 = experiment: Efflux ratio of permeability from basolateral to apical side over apical to basolateral side in MDCK1 cells expressing MDR1; assay type: ADME, cell-based, Canis lupus familiaris; conditions: dog, MDCK-MDR1
How it was run: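 MDCKI-MDR1 cells (MDCK epithelial line transfected with MDR1/P-gp; from the NIH). Permeability measured as a rate in 10−6 cm/s in both directions; value is the BA/AB ratio.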

Cytochrome P450 3A4 = Cytochrome P450 3A4 (Homo sapiens, UniProt P08684); experiment: Time dependent inhibition of CYP3A4 (unknown origin) by high throughput assay relative to 2-((3R,4S)-3-Hydroxytetrahydro-2H-pyran-4-yl)-5-methyl-6-(4-(oxazol-4-yl)benzyl)isoindolin-1-one; assay type: ADME
[3] = Ratio of unbound AUC in rat brain to plasma at 45 mg/kg, po administered as single dose; assay type: ADME, organism-based
How it was run: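 Rats, 3 per sex, received a single oral 45 mg/kg dose as a nanosuspension in 1.25% w/v hydroxypropyl cellulose SL with 0.05% docusate sodium in purified water. The brain/plasma ratio is the AUC ratio of unbound drug in brain to unbound drug in plasma. It was used to estimate unbound brain levels from measured unbound plasma Cmax.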

Mus musculus = experiment: In vivo agonist activity at muscarinic acetylcholine receptor M1 in C57BL/6 mouse assessed as unbound brain concentration required to show 2 fold increase in IP1 accumulation in striatum at 1 to 10 mg/kg, sc measured after 2 hrs; assay type: organism-based
How it was run: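 Cb,u giving a 2-fold rise in striatal IP1 in C57BL/6 mice, estimated by interpolation of individual-mouse IP1 versus free brain exposure data.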

[4] = target: T1, Muscarinic acetylcholine receptor M1; experiment: Agonist activity at human muscarinic acetylcholine receptor M1 expressed in CHO cells assessed as increase in calcium mobilization incubated for 10 mins by Fluo-8-AM dye based FLIPR assay; assay type: cell-based
How it was run: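 M1 FLIPR calcium mobilization run in agonist mode (compound added without the EC20 ACh used in PAM mode). Top concentration 10 μM. EC50 values are geometric means of at least three experiments.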

[5] = (§1) Ratio of unbound Cmax in rat brain assessed as convulsions at 45 mg/kg, po administered as single dose to unbound brain concentration for agonist activity at muscarinic acetylcholine receptor M1 in C57BL/6 mouse assessed as required to show 2 fold increase in IP1 accumulation in striatum at 1 to 10 mg/kg, sc; assay type: organism-based
Rattus norvegicus [6] = experiment: Toxicity in rat assessed as unbound Cmax in plasma required to show convulsions at 45 mg/kg, po administered as single dose; assay type: organism-based; conditions: in vivo
[7] = target: T1, Muscarinic acetylcholine receptor M1; experiment: Agonist activity at human muscarinic acetylcholine receptor M1 expressed in CHO cells assessed as increase in calcium mobilization at 13 uM incubated for 10 mins by Fluo-8-AM dye based FLIPR assay relative to control; assay type: cell-based; conditions: read-out: %max
Rattus norvegicus [8] = experiment: Toxicity in rat assessed as unbound Cmax in brain required to show convulsions at 45 mg/kg, po administered as single dose; assay type: organism-based; conditions: in vivo
[9] = target: T1, Muscarinic acetylcholine receptor M1; experiment: Displacement of [3H]PT-1284 human muscarinic acetylcholine receptor M1 expressed in CHO cell membranes after 90 mins scintillation counting method
Canis familiaris [10] = experiment: Toxicity in dog assessed as unbound Cmax in plasma required to show convulsions at 15 mg/kg, po administered as single dose using spray dried dispersion formulation; assay type: organism-based, Canis lupus familiaris; conditions: in vivo
[11] = as §1, with “in dog” for “in rat”, “at 15” for “at 45”; assay type: organism-based
Canis familiaris [12] = experiment: Toxicity in dog assessed as unbound Cmax in brain required to show convulsions at 15 mg/kg, po administered as single dose using spray dried dispersion formulation; assay type: organism-based, Canis lupus familiaris; conditions: in vivo

Chain of Cytochrome P450 3A4 (P08684 whole entry): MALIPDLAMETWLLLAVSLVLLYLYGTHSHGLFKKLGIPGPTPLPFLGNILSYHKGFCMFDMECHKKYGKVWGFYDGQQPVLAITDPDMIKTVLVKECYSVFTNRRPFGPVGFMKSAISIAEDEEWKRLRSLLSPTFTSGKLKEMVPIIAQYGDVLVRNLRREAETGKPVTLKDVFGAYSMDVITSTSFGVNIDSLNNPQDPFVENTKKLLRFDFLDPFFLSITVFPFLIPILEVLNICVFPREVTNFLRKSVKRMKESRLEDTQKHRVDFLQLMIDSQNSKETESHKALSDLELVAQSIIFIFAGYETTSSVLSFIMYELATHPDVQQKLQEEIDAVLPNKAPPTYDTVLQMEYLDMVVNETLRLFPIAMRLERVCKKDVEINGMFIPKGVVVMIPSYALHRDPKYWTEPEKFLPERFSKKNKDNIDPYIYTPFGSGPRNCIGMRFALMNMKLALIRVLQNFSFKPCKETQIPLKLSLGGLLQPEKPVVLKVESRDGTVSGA

Row | SMILES | EC50 [1] [nM] | CLint scaled [2] [mL/min/kg] | efflux ratio (MDR1) | other results
1 | Cc1cc2c(cc1Cc1ccc(-c3cocn3)cc1)C(=O)N([C@H]1CCOC[C@@H]1O)CC2 | 26 | 13 | 2.7 | fold change (FC) (Cytochrome P450 3A4): 6
2 | Cc1ccc(Cc2cc3c(=O)n([C@H]4CCCC[C@@H]4O)cnc3c3ccccc23)cn1 [MK-7622] | 63 | – | – | Kp uu [3]: 0.24; Drug uptake(free) (Mus musculus): 4 nM; EC50 [4]: > 2 µM; selectivity ratio [5]: 33; fCmax (Rattus norvegicus [6]): 550 nM; Emax at 13 µM [7]: 62%; fCmax (Rattus norvegicus [8]): 130 nM; Ki [9]: 8 nM
3 | Cc1cc2c(cc1Cc1ccc(-n3cccn3)cc1)C(=O)N([C@H]1CCOC[C@@H]1O)C2 | 36 | < 8 | 18 | –
4 | Cc1nc(-c2ccc(Cc3cc4c(cc3C)CN([C@H]3CCOC[C@@H]3O)C4=O)cc2)co1 | 50 | 13 | 11 | –
5 | Cc1cc2c(cc1Cc1ccc(-n3ccnc3)cc1)C(=O)N([C@H]1CCOC[C@@H]1O)C2 | 68 | < 8 | 53 | –
6 | Cn1ccc(-c2ccc(Cn3cc(C(=O)N[C@H]4CCOC[C@@H]4O)c4ncccc43)cc2)n1 | – | – | – | Drug uptake(free) (Mus musculus): 32 nM
7 | Cc1cnc(C(=O)N[C@H]2CCOC[C@@H]2O)cc1Cc1ccc(-c2cscn2)cc1 | – | – | – | fCmax (Canis familiaris [10]): 950 nM; selectivity ratio [11]: 20; Drug uptake(free) (Mus musculus): 14 nM; EC50 [4]: > 4 µM; fCmax (Canis familiaris [12]): 290 nM; selectivity ratio [5]: > 29; Emax at 13 µM [7]: 34%; Ki [9]: 19 nM
8 | Cc1cn(-c2ccc(Cc3cc4c(cc3C)CN([C@H]3CCOC[C@@H]3O)C4=O)cc2)cn1 | 45 | 30 | 63 | –
9 | Cc1cc2c(cc1Cc1ccc(-c3cnn(C)c3)cc1)C(=O)N([C@H]1CCOC[C@@H]1O)C2 | 27 | 15 | 7.6 | –

The next lines start with results.

Row | EC50 [1] [nM] | CLint scaled [2] [mL/min/kg] | efflux ratio (MDR1) | SMILES | other results
10 | 7 | 25 | 12 | Cc1cc2c(cc1Cc1ccc(-c3cscn3)cc1)C(=O)N([C@H]1CCOC[C@@H]1O)CC2 | –
11 | 24 | 10 | 11 | Cc1cc2c(cc1Cc1ccc(-c3cscn3)cc1)C(=O)N([C@H]1CCOC[C@@H]1O)C2 | –
12 | 18 | 15 | 11 | Cc1cc2c(cc1Cc1ccc(-n3cccn3)cc1)C(=O)N([C@H]1CCOC[C@@H]1O)CC2 | –
13 | 23 | 21 | 14 | Cc1nc(-c2ccc(Cc3cc4c(cc3C)CCN([C@H]3CCOC[C@@H]3O)C4=O)cc2)co1 | –

Reference: ChEMBL document CHEMBL4017487, “Design and Synthesis of γ- and δ-Lactam M1 Positive Allosteric Modulators (PAMs): Convulsion and Cholinergic Toxicity of an M1-Selective PAM with Weak Agonist Activity” (J Med Chem, 2017)
